# Measured values as given in the M2OR odorant receptor database.
# Residue numbers refer to the chain shown, from its start.
# Columns and labels:
# Details in all cases: stereoisomer not certain
# A0A140T8K0 = system: T1, A0A140T8K0
# T1 sequence (whole entry): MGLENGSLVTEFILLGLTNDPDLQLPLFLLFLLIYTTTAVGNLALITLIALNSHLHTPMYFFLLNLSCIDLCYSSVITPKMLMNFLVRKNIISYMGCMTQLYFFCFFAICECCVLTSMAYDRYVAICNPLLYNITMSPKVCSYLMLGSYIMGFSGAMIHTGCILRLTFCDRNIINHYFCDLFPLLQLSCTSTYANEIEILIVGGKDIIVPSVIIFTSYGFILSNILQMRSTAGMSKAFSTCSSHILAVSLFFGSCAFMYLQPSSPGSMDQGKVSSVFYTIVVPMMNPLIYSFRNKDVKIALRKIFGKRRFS
# Procedure, shortened: (§1)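 Assay methods differ from source to source, frequently being transient luciferase assays in mammalian cell lines. For each receptor–molecule pair, the label responsive (active) applies when the original authors judged the measured signal statistically different from baseline, and non-responsive (inactive) applies otherwise.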
# A0A140T8K4 = system: T2, A0A140T8K4
# T2 sequence (whole entry): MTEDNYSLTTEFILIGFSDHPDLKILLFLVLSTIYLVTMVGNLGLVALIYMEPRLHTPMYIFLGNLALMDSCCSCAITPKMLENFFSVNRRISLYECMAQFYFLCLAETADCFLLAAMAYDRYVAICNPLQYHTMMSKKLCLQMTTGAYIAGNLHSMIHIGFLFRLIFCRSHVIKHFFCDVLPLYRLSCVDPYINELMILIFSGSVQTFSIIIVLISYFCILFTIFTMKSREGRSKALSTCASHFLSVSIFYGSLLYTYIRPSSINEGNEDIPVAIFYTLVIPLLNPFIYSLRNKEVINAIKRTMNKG
# Procedure, shortened: as §1
# A0A2J8MY22 = system: T3, A0A2J8MY22
# T3 sequence (whole entry): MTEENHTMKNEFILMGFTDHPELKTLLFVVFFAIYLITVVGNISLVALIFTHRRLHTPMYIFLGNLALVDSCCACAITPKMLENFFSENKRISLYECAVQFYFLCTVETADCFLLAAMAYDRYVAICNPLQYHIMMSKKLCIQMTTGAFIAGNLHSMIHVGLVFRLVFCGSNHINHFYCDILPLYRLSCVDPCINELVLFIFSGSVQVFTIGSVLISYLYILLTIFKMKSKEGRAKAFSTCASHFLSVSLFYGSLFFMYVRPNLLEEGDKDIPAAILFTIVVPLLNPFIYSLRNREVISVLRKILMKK
# Procedure, shortened: as §1
# A0A2R8ZIW4 = system: T4, A0A2R8ZIW4
# T4 sequence (whole entry): T3 sequence (whole entry) with V39I, I280V
# Procedure, shortened: as §1
# A0A3Q7SVK8 = system: T5, A0A3Q7SVK8
# T5 sequence (whole entry): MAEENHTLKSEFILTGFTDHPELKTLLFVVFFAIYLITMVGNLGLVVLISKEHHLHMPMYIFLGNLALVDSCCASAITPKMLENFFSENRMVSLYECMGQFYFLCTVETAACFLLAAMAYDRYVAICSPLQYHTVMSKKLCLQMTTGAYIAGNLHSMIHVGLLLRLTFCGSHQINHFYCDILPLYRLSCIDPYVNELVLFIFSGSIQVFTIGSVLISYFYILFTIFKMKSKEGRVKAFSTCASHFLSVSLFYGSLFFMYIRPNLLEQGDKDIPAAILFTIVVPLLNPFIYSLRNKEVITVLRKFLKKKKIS
# Procedure, shortened: as §1
# A0A6P3DZI2 = system: T6, A0A6P3DZI2
# T6 sequence (whole entry): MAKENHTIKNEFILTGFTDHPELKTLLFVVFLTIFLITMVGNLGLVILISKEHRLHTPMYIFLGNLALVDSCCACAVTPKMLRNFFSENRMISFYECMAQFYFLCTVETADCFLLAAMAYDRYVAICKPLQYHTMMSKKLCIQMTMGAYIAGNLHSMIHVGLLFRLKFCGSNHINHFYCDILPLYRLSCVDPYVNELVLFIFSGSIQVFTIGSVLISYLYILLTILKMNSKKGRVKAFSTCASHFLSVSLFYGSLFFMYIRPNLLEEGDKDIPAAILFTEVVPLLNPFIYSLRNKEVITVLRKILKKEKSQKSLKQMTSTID
# Procedure, shortened: as §1
# A0A6P6H1F7 = system: T7, A0A6P6H1F7
# T7 sequence (whole entry): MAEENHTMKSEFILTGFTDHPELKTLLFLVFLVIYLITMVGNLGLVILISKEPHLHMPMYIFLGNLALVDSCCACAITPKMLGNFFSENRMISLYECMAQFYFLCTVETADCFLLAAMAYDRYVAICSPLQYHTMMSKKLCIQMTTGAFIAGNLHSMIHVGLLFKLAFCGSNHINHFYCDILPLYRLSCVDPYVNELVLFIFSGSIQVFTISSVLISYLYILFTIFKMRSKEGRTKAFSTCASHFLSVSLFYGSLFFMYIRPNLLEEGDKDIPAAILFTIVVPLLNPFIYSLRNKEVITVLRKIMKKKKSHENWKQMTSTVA
# Procedure, shortened: as §1
# O10A6 [1] = system: O10A6
# Procedure, shortened: as §1
# Target sequence in this assay (as listed by the source): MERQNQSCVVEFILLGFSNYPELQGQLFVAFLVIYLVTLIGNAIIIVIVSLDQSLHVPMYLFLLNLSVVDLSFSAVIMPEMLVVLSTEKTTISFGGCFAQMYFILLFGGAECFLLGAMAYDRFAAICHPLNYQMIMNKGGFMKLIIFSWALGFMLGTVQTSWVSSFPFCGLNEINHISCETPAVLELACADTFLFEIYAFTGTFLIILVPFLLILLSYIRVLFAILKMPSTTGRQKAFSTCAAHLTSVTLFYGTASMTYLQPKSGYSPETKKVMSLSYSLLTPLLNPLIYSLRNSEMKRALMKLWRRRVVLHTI
# O10A6 [2] = system: T8, O10A6; remark: listed apart in the source
# T8 sequence (whole entry): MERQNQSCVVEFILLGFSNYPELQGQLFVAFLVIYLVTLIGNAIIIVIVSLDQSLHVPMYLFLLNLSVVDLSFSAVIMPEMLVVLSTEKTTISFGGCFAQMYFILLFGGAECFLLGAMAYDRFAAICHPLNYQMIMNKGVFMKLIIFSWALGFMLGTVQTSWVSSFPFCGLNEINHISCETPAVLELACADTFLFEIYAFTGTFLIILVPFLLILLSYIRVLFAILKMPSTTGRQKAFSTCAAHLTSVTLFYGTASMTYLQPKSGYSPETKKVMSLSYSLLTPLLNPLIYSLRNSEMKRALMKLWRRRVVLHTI
# Procedure, shortened: as §1
# O10A6 [3] = system: O10A6; remark: listed apart in the source
# Procedure, shortened: as §1
# Target sequence in this assay (as listed by the source): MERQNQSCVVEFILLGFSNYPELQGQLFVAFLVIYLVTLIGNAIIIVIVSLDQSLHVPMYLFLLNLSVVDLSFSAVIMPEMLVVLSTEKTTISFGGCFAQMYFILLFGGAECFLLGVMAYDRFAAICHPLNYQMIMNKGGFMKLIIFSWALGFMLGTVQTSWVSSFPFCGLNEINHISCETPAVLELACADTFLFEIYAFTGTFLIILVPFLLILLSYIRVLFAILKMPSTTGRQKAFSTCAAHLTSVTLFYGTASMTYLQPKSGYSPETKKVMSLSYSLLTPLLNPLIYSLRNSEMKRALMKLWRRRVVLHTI
# O10A2 H43R H207R K258T = system: T9, O10A2 H43R H207R K258T
# T9 sequence (whole entry): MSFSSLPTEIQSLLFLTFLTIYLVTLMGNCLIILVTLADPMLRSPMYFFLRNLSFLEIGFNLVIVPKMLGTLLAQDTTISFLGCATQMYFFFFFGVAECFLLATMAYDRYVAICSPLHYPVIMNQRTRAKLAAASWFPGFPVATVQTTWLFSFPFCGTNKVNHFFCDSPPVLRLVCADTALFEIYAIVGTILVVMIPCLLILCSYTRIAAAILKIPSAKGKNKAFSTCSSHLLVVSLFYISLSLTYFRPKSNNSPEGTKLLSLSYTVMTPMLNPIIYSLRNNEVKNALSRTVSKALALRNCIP
# Procedure, shortened: as §1
# O10A3 C8G = system: T10, O10A3 C8G
# T10 sequence (whole entry): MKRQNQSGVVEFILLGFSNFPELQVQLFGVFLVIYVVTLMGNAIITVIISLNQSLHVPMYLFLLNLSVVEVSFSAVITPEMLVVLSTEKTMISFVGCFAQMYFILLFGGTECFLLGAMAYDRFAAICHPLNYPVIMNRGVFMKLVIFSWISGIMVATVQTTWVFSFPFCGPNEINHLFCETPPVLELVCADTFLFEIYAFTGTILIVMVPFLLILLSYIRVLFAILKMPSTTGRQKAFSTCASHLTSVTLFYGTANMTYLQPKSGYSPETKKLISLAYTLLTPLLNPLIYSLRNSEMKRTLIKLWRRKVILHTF
# Procedure, shortened: as §1
# O10AD G65C = system: T11, O10AD G65C
# T11 sequence (whole entry): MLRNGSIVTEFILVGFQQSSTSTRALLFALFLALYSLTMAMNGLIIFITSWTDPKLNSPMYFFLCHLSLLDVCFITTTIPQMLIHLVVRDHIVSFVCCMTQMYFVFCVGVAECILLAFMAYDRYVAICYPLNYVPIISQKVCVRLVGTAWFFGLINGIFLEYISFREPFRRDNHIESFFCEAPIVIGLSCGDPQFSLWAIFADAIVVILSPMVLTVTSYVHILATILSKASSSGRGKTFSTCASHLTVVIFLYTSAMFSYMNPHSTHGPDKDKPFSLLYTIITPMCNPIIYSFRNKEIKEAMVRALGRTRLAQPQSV
# Procedure, shortened: as §1
# O10D3 V134A R197K = system: T12, O10D3 V134A R197K
# T12 sequence (whole entry): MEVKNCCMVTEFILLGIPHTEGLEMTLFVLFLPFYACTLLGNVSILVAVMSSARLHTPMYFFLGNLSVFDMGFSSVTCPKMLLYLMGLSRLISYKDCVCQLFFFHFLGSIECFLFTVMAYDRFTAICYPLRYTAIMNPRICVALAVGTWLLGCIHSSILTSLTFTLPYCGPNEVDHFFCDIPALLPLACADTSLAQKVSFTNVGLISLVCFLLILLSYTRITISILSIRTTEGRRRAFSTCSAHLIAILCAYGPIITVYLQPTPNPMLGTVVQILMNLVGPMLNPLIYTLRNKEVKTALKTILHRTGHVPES
# Procedure, shortened: as §1
# O10G4 L24P V195E = system: T13, O10G4 L24P V195E
# T13 sequence (whole entry): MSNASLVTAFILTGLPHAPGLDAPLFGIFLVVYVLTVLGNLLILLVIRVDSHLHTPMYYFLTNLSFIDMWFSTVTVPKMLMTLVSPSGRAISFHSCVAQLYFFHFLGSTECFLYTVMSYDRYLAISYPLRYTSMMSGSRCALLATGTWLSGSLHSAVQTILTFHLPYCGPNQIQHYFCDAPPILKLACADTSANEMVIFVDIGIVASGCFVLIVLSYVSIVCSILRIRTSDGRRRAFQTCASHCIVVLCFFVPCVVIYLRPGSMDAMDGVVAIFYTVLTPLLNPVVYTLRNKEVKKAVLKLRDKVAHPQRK
# Procedure, shortened: as §1
# O10G7 A18V P19Q G20A = system: T14, O10G7 A18V P19Q G20A
# T14 sequence (whole entry): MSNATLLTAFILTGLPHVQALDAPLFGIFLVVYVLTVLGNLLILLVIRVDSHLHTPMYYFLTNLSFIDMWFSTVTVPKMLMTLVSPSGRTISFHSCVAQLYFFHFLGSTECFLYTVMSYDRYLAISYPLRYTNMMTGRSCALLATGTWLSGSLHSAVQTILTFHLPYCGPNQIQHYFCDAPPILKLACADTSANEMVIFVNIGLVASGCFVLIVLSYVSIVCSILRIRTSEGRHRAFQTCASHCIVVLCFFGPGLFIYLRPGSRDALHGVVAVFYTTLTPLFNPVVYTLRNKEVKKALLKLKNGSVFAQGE
# Procedure, shortened: as §1
# O10G7 I28V = system: T15, O10G7 I28V
# T15 sequence (whole entry): T14 sequence (whole entry) with V18A, Q19P, A20G, I28V
# Procedure, shortened: as §1
smiles,measurement,setting,value
CCc1nccnc1CC,odorant receptor agonist call,A0A140T8K0,inactive
same,odorant receptor agonist call,A0A140T8K4,inactive
same,odorant receptor agonist call,A0A2J8MY22,active
same,odorant receptor agonist call,A0A2R8ZIW4,active
same,odorant receptor agonist call,A0A3Q7SVK8,active
same,odorant receptor agonist call,A0A6P3DZI2,inactive
same,odorant receptor agonist call,A0A6P6H1F7,active
CC1CCc2nccnc21 (centres undefined),odorant receptor agonist call,A0A140T8K4,inactive
same,odorant receptor agonist call,A0A2J8MY22,active
same,odorant receptor agonist call,A0A2R8ZIW4,active
same,odorant receptor agonist call,A0A3Q7SVK8,active
same,odorant receptor agonist call,A0A6P3DZI2,inactive
same,odorant receptor agonist call,A0A6P6H1F7,active
CCC(=O)OCCCc1ccccc1,odorant receptor agonist call,O10A6 [1],active
same,odorant receptor agonist call,O10A6 [2],active
same,odorant receptor agonist call,O10A6 [3],inactive
Cc1cnc(C)c(C)n1,odorant receptor agonist call,A0A140T8K4,inactive
same,odorant receptor agonist call,A0A2J8MY22,active
same,odorant receptor agonist call,A0A2R8ZIW4,active
same,odorant receptor agonist call,A0A3Q7SVK8,active
same,odorant receptor agonist call,A0A6P3DZI2,active
same,odorant receptor agonist call,A0A6P6H1F7,active
same,odorant receptor agonist call,O10A2 H43R H207R K258T,inactive
same,odorant receptor agonist call,O10A3 C8G,inactive
same,odorant receptor agonist call,O10A6 [2],inactive
same,odorant receptor agonist call,O10AD G65C,inactive
same,odorant receptor agonist call,O10D3 V134A R197K,inactive
same,odorant receptor agonist call,O10G4 L24P V195E,inactive
same,odorant receptor agonist call,O10G7 A18V P19Q G20A,inactive
same,odorant receptor agonist call,O10G7 I28V,inactive
CCC1OC(C)=C(O)C1=O (centres undefined),odorant receptor agonist call,O10A2 H43R H207R K258T,inactive
same,odorant receptor agonist call,O10A3 C8G,inactive
same,odorant receptor agonist call,O10A6 [2],inactive
same,odorant receptor agonist call,O10AD G65C,inactive
same,odorant receptor agonist call,O10D3 V134A R197K,inactive
same,odorant receptor agonist call,O10G4 L24P V195E,inactive
same,odorant receptor agonist call,O10G7 A18V P19Q G20A,inactive
same,odorant receptor agonist call,O10G7 I28V,inactive
CC1=C(O)C(=O)C(C)O1 (centres undefined),odorant receptor agonist call,O10A2 H43R H207R K258T,inactive
same,odorant receptor agonist call,O10A3 C8G,inactive
same,odorant receptor agonist call,O10A6 [2],inactive
same,odorant receptor agonist call,O10AD G65C,inactive
same,odorant receptor agonist call,O10D3 V134A R197K,inactive
same,odorant receptor agonist call,O10G4 L24P V195E,inactive
same,odorant receptor agonist call,O10G7 A18V P19Q G20A,inactive
same,odorant receptor agonist call,O10G7 I28V,inactive
CC1=C(O)C(=O)OC1C (centres undefined),odorant receptor agonist call,O10A2 H43R H207R K258T,inactive
same,odorant receptor agonist call,O10A3 C8G,inactive
same,odorant receptor agonist call,O10A6 [2],inactive
same,odorant receptor agonist call,O10AD G65C,inactive
same,odorant receptor agonist call,O10D3 V134A R197K,inactive
same,odorant receptor agonist call,O10G4 L24P V195E,inactive
same,odorant receptor agonist call,O10G7 A18V P19Q G20A,inactive
same,odorant receptor agonist call,O10G7 I28V,inactive
